Screening data (PubChem)
PLAP activator: PLAP enzyme activators, biochemical, luminescence, HTS. AID 696, 2007. purified PLAP enzyme, luminescent substrate read-out; stronger effect = higher value. 96,000 tested, 1.2% active. Alkaline phosphatase, placental type (Homo sapiens), P05187. activation fold at 20 µM; in the data active means activation fold above about 2
PostGolgi ctrl: growth inhibition of yeast control strain, primary screen, counter-screen for post-Golgi transport modulator project. inhibition, % at 10 µM. 98,000 tested, 5% active. AID 738, 2007. efflux-deficient yeast background strain, growth absorbance A615, 16 h
PostGolgi yeast: phenotypic screen on post-Golgi transport, primary screen. post-Golgi transport phenotypic cell assay. inhibition, % at 10 µM. 98,000 tested, 0.9% active;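 further: yeast cells grown in 1536-well plates; yeast grown about 18 h at 30C before absorbance read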
Ecoli tolC: growth inhibitors of E. coli tolC mutant, primary screen, strain BW25113 ΔtolC::kan, 384-well. OD615. 65,000 tested, 2.2% active. growth inhibition, % at 10 µM (by protocol);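 active means growth inhibition at or above a cutoff equal to the mean over every tested compound plus 3 SD, cut at about 60% in these data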;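 further: growth measured after 20 h incubation at 37 °C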
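Doses: one dose of 10 µM final / Material: E. coli BW25113 ΔtolC::kan, tolC deletion mutant strain / Buffer or medium: LB with kanamycin 50 µg/mL / Evaluation: percent growth inhibition / Detection: optical density read at 615 nm / Incubation: 37 °C, 20 h exposure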
HePTP inh: inhibitors of human HePTP phosphatase, primary screen, biochemical, absorbance, leukemia target | recombinant HePTP phosphatase activity, OD absorbance | inhibition, % at 20 µM | Tyrosine-protein phosphatase non-receptor type 7 (Homo sapiens), P35236 | 110,000 tested, 0.64% active; in the data active means inhibition above about 50%;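 further: plate controls were vehicle for no effect and reference inhibitor for full effect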
Target sequence (P35236 whole entry, looked up): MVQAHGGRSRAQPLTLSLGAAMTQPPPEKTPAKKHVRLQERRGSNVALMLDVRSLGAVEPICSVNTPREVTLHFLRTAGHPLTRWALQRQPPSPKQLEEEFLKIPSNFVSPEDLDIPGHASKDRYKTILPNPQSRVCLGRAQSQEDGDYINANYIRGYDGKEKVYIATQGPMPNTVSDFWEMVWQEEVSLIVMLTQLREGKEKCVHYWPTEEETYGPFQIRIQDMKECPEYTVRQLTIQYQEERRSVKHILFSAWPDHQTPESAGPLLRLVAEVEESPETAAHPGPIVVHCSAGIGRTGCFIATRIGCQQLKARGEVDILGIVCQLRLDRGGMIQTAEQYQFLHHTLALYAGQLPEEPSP
Ecoli WT expand: growth inhibitors of wild-type E. coli, primary screen, strain BW25113, expanded library, OD600. OD600 absorbance. growth inhibition, % at 100 µM. 98,000 tested, 0.15% active. AID 710, 2007;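 active means growth inhibition above about 50% at one test dose, limit read from the data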;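 further: growth measured after 20 h incubation at 37 °C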
An asterisk follows results filed as active; · = no result given. Most compounds without a hit are left out; they make up all but 5.4% or so of the library. Unless noted, no stated cut-off is given here; in the data, active means inhibition above about 30%; inactive means the rest.

SMILES | PLAP activator | PostGolgi ctrl | PostGolgi yeast | Ecoli tolC | HePTP inh | Ecoli WT expand
CCOC(=O)C1=C(O)/C(=C/c2cc(OC)c(OC)c(OC)c2)SC1=Nc1ccc(C)cc1 | · | · | · | · | 2 | ·
CCOC(=O)c1cc(-c2ccccc2)nc2c1c(C)nn2-c1ccccn1 | 1.5 | 42* | -3 | · | · | -6
CCN(Cc1ccccc1)C(c1ccncc1)c1nnnn1C(C)(C)C (stereo not drawn) | · | 40* | 14 | 13 | 9 | -1
C=CCn1c(SCC(=O)c2ccc(OC)cc2)nc2sc3c(c2c1=O)CCCC3 | · | · | · | · | -10 | ·
Cc1cccc(N(CC(=O)NC2CCCC2)C(=O)CCCC(=O)Nc2ccccn2)c1 | 2* | 9 | -7 | -9 | 10 | 0
Cc1cccc(N2CCN(CC(=O)Nc3ccccc3[N+](=O)[O-])CC2)c1C | 0.9 | 32* | -1 | · | · | -11
CC1CCCN(C(C(=O)Nc2ccc3c(c2)OCCO3)c2ccccc2)C1 (stereo not drawn) | 1.2 | 12 | -6 | 4 | 11 | 0
COc1ccc(OC)c(/C=N/NC(=O)CSc2ncccn2)c1 | · | · | · | · | -10 | ·
CC(=O)Nc1ccc(C(=O)CSc2nnc3scc(-c4ccccc4)n23)cc1 | 0.8 | -13 | -13 | 0 | 11 | -2
CCCCNC(=O)CCn1c(=O)c2ccccc2n(CC(=O)N2CC(C)CC(C)C2)c1=O (stereo not drawn) | 1.4 | 9 | 14 | -8 | 7 | 3
CCOC(=O)CSC1=C(C#N)C(c2ccccc2OCC)C(C(=O)OCC)C(=O)N1 (stereo not drawn) | 1.7 | 1 | 7 | 18 | 5 | 5
Cc1cccc(C)c1NC(=O)C(NC=O)c1ccccc1Cl (stereo not drawn) | 1.1 | 31* | 7 | · | · | -3
N/C(Cc1ccc(Cl)cc1)=N\OC(=O)c1ccccc1Cl | · | · | · | · | -22 | ·
CCn1c(Cn2nnc(-c3ccccc3)n2)nnc1SCc1ccc(Cl)c(Cl)c1 | 1.4 | 46* | 2 | 73* | 1 | -30
O=C(NCCCCOc1ccccc1)C(O)(c1ccc(Cl)cc1)c1ccc(Cl)cc1 | · | · | · | · | -16 | ·
COc1cc(S(=O)(=O)Nc2ccccc2C)ccc1Cl | 1 | 20 | -6 | 14 | 4 | 3
CCOC(=O)C1CCN(C(=O)Nc2ccc(NC(=O)C3CCN(C(=O)OCC)CC3)cc2)CC1 | 1.1 | -1 | -1 | -16 | 4 | -10
O=C(Nc1nc(COc2ccccc2)cs1)C12CC3CC(CC(C3)C1)C2 | 0.5 | 37* | 1 | · | · | -8
O=C(NC1CC2CCCC(C1)N2C(=O)Nc1ccccc1)c1ccncc1 (stereo not drawn) | 1.4 | 6 | 2 | -18 | -7 | 1
CCCc1cc(-c2nc(N)ncc2-c2ccc3c(c2)OCCCO3)c(O)cc1OC | 1.4 | 40* | -12 | 1 | 5 | -6
CCCCOC(=O)n1c(SCC(=O)N(CC)CC)nc2ccccc21 | 1.1 | 31* | -6 | 41 | 7 | 9
CCOC(=O)c1c(NC(=O)Cc2cccs2)sc(C(=O)NC2CCCC2)c1C | 0.9 | -3 | 0 | · | · | 3
Clc1ccc(OCCN2CCN(c3ncnc4sccc34)CC2)cc1 | 1.7 | 33* | -11 | 94* | 6 | 5
Cc1csc(NC(=O)c2nc3nc(C)cc(C)n3n2)n1 | 2.1* | 5 | -5 | 1 | -9 | 10
CC(C)C(C)NC(=O)COc1ccc(-c2ccccc2)cc1 (stereo not drawn) | 0.8 | 18 | 32* | · | · | -7
SMILES | PLAP activator | PostGolgi ctrl | PostGolgi yeast | Ecoli tolC | HePTP inh | Ecoli WT expand
CC(=O)c1cccc(NC(=O)c2cc(Cl)ccc2[N+](=O)[O-])c1 | · | · | · | · | 3 | ·
O=c1cc(NCc2ccco2)[nH]c(=O)n1-c1ccc(Br)cc1 | · | 37* | 5 | -3 | 2 | -3
O/N=C\c1ccc2c(c1)OCCOCCOc1cc(/C=N/O)ccc1OCCOCCO2 | · | · | · | · | 4 | ·
CCc1ccc(NS(=O)(=O)c2ccc(OC)c(C)c2)cc1 | 1.3 | 36* | -10 | · | · | -3
O=C(NCCN1CCc2ccccc2C1)Nc1ccc(F)cc1 | 1 | 3 | -4 | 1 | 12 | 16
O=c1nc2c(-c3ccccc3F)n[nH]n2c2ccccc12 | 0.9 | 25 | -4 | 0 | 5 | -2
CC(=O)Nc1cccc(-c2nnc(-c3ccccc3)o2)c1 | 0.8 | -5 | 2 | 5 | 4 | -5
COc1ccccc1NC(=O)C(CCS(C)(=O)=O)N1C(=O)c2ccccc2C1=O (stereo not drawn) | 1.1 | 2 | 0 | -10 | -1 | 1
Cc1ccc(CN2CCN(/N=C/c3cc(Br)ccc3O)CC2)cc1 | 1 | 22 | 74* | · | · | -7
Cc1ccc(-c2csc(NC(=O)Cn3cnc4c3c(=O)n(C)c(=O)n4C)n2)cc1C | 1 | -2 | -2 | · | · | -1
CCOC(=O)/C(C#N)=C/N1CCOCC1 | · | · | · | · | 8 | ·
CCC(CO)N=CC1=C(O)C(C(=O)c2ccccc2)CCC1=O (stereo not drawn) | 0.9 | 8 | 13 | -12 | 7 | 8
Cc1ccc(N2C(=O)[C@@H]3Cc4ccccc4CN3C2=O)cc1 | 0.7 | 36* | 1 | -13 | 0 | -11
O=C(Nc1cccnc1)c1ccc(CN(c2ccccc2)S(=O)(=O)c2ccccc2)cc1 | · | · | · | · | 104* | ·
CCn1c(-c2cc(Br)ccc2O)n[nH]c1=S | · | · | · | 7 | 1 | ·
N#Cc1cc(-c2ccc(Cl)cc2)cn(Cc2c(Cl)cccc2Cl)c1=O | 1 | 2 | -10 | · | · | 1
COc1ccc(NC(C)C(=O)Nc2ccc(C#N)cc2)cc1Cl (stereo not drawn) | 0.8 | 11 | -5 | · | · | 12
COc1ccc(N=C(Sc2nc3ccccc3o2)c2ccc([N+](=O)[O-])cc2[N+](=O)[O-])cc1 | · | · | · | · | 8 | ·
Cc1[nH]nc(N=CC2=C(O)CC(C)(C)CC2=O)c1-c1ccc(Cl)cc1 | 0.9 | 23 | 79* | 15 | -8 | 12
COC(=O)c1cc2oc(C)cc2n1CC(=O)N(C)c1ccccc1 | 0.9 | 22 | -3 | 3 | 7 | 4
CCCCCCn1c(N2CCC(C)CC2)nc2c1c(=O)[nH]c(=O)n2C | 1.2 | 34* | 17 | 11 | 3 | 4
Cc1ccc2c(Cl)c(C(=O)N3CCN(c4ccc(F)cc4)CC3)sc2c1 | · | · | · | · | 5 | ·
CC(=O)Nc1ccc(N2CCCCC2)c(C(=O)Nc2cccc(C)c2)c1 | 1 | 31* | -17 | · | · | 3
Cc1ccc(-n2ncc3c(N4CCCC4)ncnc32)c(C)c1 | · | 33* | 0 | -3 | 7 | 3
CC(C)N(Cc1nc(-c2ccccc2)no1)C(=O)c1ccc(Cl)cc1 | 1.5 | 10 | 0 | 68* | 1 | -5
CCCN(CCC)S(=O)(=O)c1ccc(C(=O)Nc2nnc(-c3cc(OC)cc(OC)c3)o2)cc1 | 2* | 1 | -4 | 98* | 12 | -6
O=C(c1ccc(Cl)cc1Cl)C1(n2cncn2)Oc2ccccc2C1O (stereo not drawn) | 0.9 | 96* | 100* | 12 | 8 | -1
